The text below walks through data of ChEMBL document CHEMBL1144030, “Synthesis of a potent and selective (18)F-labeled delta-opioid receptor antagonist derived from the Dmt-Tic pharmacophore for positron emission tomography imaging” (J Med Chem, 2008).

Square brackets hold non-standard residues; d marks the D form. Peptide text beside a SMILES is read from it. * marks the point of attachment. Dmt = Cc1cc(O)cc(C)c1C[C@H](N)C(=O)O; Tic = O=C(O)[C@@H]1Cc2ccccc2CN1; Cbz = O=C(OCc1ccccc1)*

Test [1] deals with Delta-type opioid receptor (Rattus norvegicus, UniProt P33533). Put plainly: Displacement of [3H]deltorphin2 from delta opioid receptor in Sprague-Dawley rat brain P2 synaptosomal membrane. An outline of the steps: (§1)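 Competition binding on rat brain P2 synaptosomes, preincubated to strip endogenous opioids and stored at −80 °C in buffered 20% glycerol. Equilibrium 2.5 h at 23 °C. Separation on GFC filters presoaked in 0.1% polyethylenimine, washed three times with ice-cold buffered BSA. Duplicates, five to eight doses, 3–5 independent membrane preparations; Ki by Cheng-Prusoff, mean ± SE.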

For test [2], the target named is Mu-type opioid receptor (Rattus norvegicus, UniProt P33535). Put plainly: Displacement of [3H]DAMGO from mu opioid receptor in Sprague-Dawley rat brain P2 synaptosomal membrane. An outline of the steps:
as §1
On the technique in general: In a radioligand displacement assay an active substance lowers the binding of a labelled ligand.

For test [3], the target named is Mu-type opioid receptor (Cavia porcellus, UniProt P97266). Description: Agonist activity at mu opioid receptor in Hartley guinea pig assessed as inhibition of electrically evoked-contraction. The format is functional. An outline of the steps:
(§2)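 Isolated tissue: single mouse vas deferens (delta) or myenteric plexus longitudinal muscle strips, 2–3 cm, from small intestine of male Hartley guinea pigs (mu), in organ baths with balanced salt solution, pH 7.5. Inhibition of electrically evoked contraction; IC50 (nM) from dose-response curves, mean ± SE of five or six separate assays.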

A further test is filed under the species Rattus norvegicus. Put plainly: Ratio of Ki for mu opioid receptor to delta opioid receptor in Sprague-Dawley rat brain P2 synaptosomal membrane. An outline of the steps:
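Ratio of Ki values from rat brain P2 synaptosome competition binding (2.5 h, 23 °C, equilibrium; filtration on polyethylenimine-treated GFC filters). Ki by Cheng-Prusoff from duplicate assays at five to eight doses, 3–5 independent preparations.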

Test [4] concerns the target T1, Delta-type opioid receptor (Mus musculus, UniProt P32300). Description: Agonist activity at delta opioid receptor in mouse vas deferens assessed as inhibition of electrically evoked-contraction. The format is functional, tissue-based. The procedure, abridged: as §2
Test [5] addresses T1, Delta-type opioid receptor. Put plainly: Antagonist activity at delta opioid receptor in electrically stimulated-mouse vas deferens. The note with it: read-out: pA2 (converted). The test is classed as functional, tissue-based. An outline of the steps: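 Mouse vas deferens in organ bath with physiological salt buffer, pH 7.5, electrically stimulated. Antagonism measured against the delta agonist deltorphin-II and expressed as pA2 derived by Schild plot.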

T1 sequence (P32300 whole entry): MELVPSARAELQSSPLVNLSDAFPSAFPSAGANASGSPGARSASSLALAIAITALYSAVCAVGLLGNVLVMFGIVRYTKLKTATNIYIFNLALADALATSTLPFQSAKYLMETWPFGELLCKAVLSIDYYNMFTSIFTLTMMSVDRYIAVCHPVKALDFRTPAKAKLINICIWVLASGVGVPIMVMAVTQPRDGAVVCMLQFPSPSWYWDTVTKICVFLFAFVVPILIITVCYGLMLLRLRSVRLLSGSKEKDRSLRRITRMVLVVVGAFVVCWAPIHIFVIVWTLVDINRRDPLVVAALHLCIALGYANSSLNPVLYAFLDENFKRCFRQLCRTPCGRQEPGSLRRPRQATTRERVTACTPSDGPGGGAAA
Sequence of Mu-type opioid receptor (Rattus norvegicus, UniProt P33535) (P33535 whole entry): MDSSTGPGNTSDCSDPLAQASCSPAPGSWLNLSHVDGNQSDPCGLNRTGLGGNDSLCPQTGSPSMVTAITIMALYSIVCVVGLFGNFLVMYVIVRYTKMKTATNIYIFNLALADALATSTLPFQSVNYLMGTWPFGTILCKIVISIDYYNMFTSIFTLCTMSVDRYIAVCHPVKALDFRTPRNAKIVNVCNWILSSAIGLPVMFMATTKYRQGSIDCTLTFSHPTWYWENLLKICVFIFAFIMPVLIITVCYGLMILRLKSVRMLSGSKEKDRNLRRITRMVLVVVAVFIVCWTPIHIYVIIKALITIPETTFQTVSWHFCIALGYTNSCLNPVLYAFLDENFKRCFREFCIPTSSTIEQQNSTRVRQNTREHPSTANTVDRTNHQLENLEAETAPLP
Sequence of Mu-type opioid receptor (Cavia porcellus, UniProt P97266) (P97266 whole entry): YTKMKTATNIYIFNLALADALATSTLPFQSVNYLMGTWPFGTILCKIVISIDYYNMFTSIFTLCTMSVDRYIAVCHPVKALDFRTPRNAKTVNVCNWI
Sequence of Delta-type opioid receptor (Rattus norvegicus, UniProt P33533) (P33533 whole entry): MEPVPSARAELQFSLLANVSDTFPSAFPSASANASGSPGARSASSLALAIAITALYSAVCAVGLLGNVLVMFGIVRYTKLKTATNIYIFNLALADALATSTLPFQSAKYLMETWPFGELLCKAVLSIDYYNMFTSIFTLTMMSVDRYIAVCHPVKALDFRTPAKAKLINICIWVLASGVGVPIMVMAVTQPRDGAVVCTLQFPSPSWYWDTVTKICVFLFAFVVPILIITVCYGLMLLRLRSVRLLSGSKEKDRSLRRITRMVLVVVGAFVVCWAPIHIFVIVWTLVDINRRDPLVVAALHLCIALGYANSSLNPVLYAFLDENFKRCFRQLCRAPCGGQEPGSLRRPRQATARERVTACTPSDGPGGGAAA

The term Ki denotes a dissociation constant, usually derived from enzyme kinetics or from competition with a known ligand. A low value points to tighter binding. For orientation: IC50 means the concentration needed to halve the response being measured. Take `Cc1cc(O)cc(C)c1C[C@H](N)C(=O)N1Cc2ccccc2C[C@H]1C(=O)N[C@@H](Cc1ccccc1)C(=O)N[C@@H](CCCCNC(=O)OCc1ccccc1)C(=O)O` (H-[Dmt][Tic]FK(Cbz)-OH): the inhibition constant Ki in test [1] worked out at 0.019 nM; at Mu-type opioid receptor [2] it was 2.75 nM. Moreover, the IC50 at Mu-type opioid receptor [3] was more than 10000 nM.
Consider `Cc1cc(O)cc(O)c1C[C@H](N)C(=O)N1Cc2ccccc2C[C@@H]1C(=O)N[C@@H](Cc1ccccc1)C(=O)N[C@@H](CCCCNC(=O)OCc1ccccc1)C(=O)O`, for which the Ratio Ki in the test listed under Rattus norvegicus stood at 145.
For `Cc1cc(O)cc(C)c1C[C@H](N)C(=O)N1Cc2ccccc2C[C@H]1C(=O)N[C@@H](Cc1ccccc1)C(=O)N[C@@H](CCCCNC(=O)c1ccc(F)cc1)C(=O)O`, the inhibition constant Ki in test [1] came to 0.248 nM; on Mu-type opioid receptor [2], 13.2 nM. For the same compound, the figures for the IC50 (in test [4]; at Mu-type opioid receptor [3]) were 5180 nM and 50.6 nM, respectively. The Kb in test [5] is 0.355 nM.
In the case of `Cc1cc(O)cc(C)c1C[C@H](N)C(=O)N1Cc2ccccc2C[C@@H]1C(=O)N[C@@H](Cc1ccccc1)C(=O)N[C@@H](CCCCNC(=O)c1ccc(F)cc1)C(=O)O`, in the test filed under Rattus norvegicus, the Ratio Ki stood at 53.
Consider `Cc1cc(O)cc(C)c1C[C@H](N)C(=O)N1Cc2ccccc2C[C@@H]1C(=O)NCCCC[C@H](NC(=O)c1ccc(F)cc1)C(=O)O`, for which the Ki in test [1] was determined as 0.172 nM; on Mu-type opioid receptor [2] it was 41.2 nM. For the same compound, the Ratio Ki in the test listed under Rattus norvegicus stood at 240. Besides, the IC50 at Mu-type opioid receptor [3] worked out at 1920 nM. Moreover, the Kb in test [5] was 5.62 nM.
